Experimental data from ChEMBL document CHEMBL1909556, “Synthesis and properties of novel 2'-O-alkoxymethyl-modified nucleic acids” (Bioorg Med Chem Lett, 2011).
The source made the active and inactive calls. No cut-off for these calls is given here.

Legend:
Nucleic Acid [1] = assay: Binding affinity to A12 RNA assessed as change in melting temperature at 2 uM compound at pH 7; assay type: nucleic-acid assay
[2] = Nuclease stability of compound assessed as snake venom phosphodiesterase-mediated degradation at 10 uM after 2 hrs by RP-HPLC analysis; assay type: physicochemical
In short: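 Snake venom phosphodiesterase digestion at 4 × 10^-4 units/ml of 10 μM oligoribonucleotide for 2 h. Buffer was 50 mM Tris-HCl pH 8.5 with 72 mM NaCl and 14 mM MgCl2. The degradation ratio was estimated by reversed-phase HPLC.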

Nucleic Acid [3] = assay: Binding affinity to dA12 DNA assessed as change in melting temperature at 2 uM compound at pH 7; assay type: nucleic-acid assay

Structure (SMILES)	ΔTm (Nucleic Acid [1]) [°C]	Stability [2]	Activity (Nucleic Acid [3])
O=c1ccn([C@@H]2O[C@H](COP(=O)(O)O[C@H]3[C@@H](OCOCC(F)(F)F)[C@H](n4ccc(=O)[nH]c4=O)O[C@@H]3COP(=O)(O)O[C@H]3[C@@H](OCOCC(F)(F)F)[C@H](n4ccc(=O)[nH]c4=O)O[C@@H]3COP(=O)(O)O[C@H]3[C@@H](OCOCC(F)(F)F)[C@H](n4ccc(=O)[nH]c4=O)O[C@@H]3COP(=O)(O)O[C@H]3[C@@H](OCOCC(F)(F)F)[C@H](n4ccc(=O)[nH]c4=O)O[C@@H]3COP(=O)(O)O[C@H]3[C@@H](OCOCC(F)(F)F)[C@H](n4ccc(=O)[nH]c4=O)O[C@@H]3COP(=O)(O)O[C@H]3[C@@H](OCOCC(F)(F)F)[C@H](n4ccc(=O)[nH]c4=O)O[C@@H]3COP(=O)(O)O[C@H]3[C@@H](OCOCC(F)(F)F)[C@H](n4ccc(=O)[nH]c4=O)O[C@@H]3COP(=O)(O)O[C@H]3[C@@H](OCOCC(F)(F)F)[C@H](n4ccc(=O)[nH]c4=O)O[C@@H]3COP(=O)(O)O[C@H]3[C@@H](OCOCC(F)(F)F)[C@H](n4ccc(=O)[nH]c4=O)O[C@@H]3COP(=O)(O)O[C@H]3[C@@H](OCOCC(F)(F)F)[C@H](n4ccc(=O)[nH]c4=O)O[C@@H]3COP(=O)(O)O[C@H]3[C@@H](OCOCC(F)(F)F)[C@H](n4ccc(=O)[nH]c4=O)O[C@@H]3CO)[C@@H](O)[C@H]2OCOCC(F)(F)F)c(=O)[nH]1	4.5	–	–
O=c1ccn([C@@H]2O[C@H](COP(=O)(O)O[C@H]3[C@@H](OCOCCCl)[C@H](n4ccc(=O)[nH]c4=O)O[C@@H]3COP(=O)(O)O[C@H]3[C@@H](OCOCCCl)[C@H](n4ccc(=O)[nH]c4=O)O[C@@H]3COP(=O)(O)O[C@H]3[C@@H](OCOCCCl)[C@H](n4ccc(=O)[nH]c4=O)O[C@@H]3COP(=O)(O)O[C@H]3[C@@H](OCOCCCl)[C@H](n4ccc(=O)[nH]c4=O)O[C@@H]3COP(=O)(O)O[C@H]3[C@@H](OCOCCCl)[C@H](n4ccc(=O)[nH]c4=O)O[C@@H]3COP(=O)(O)O[C@H]3[C@@H](OCOCCCl)[C@H](n4ccc(=O)[nH]c4=O)O[C@@H]3COP(=O)(O)O[C@H]3[C@@H](OCOCCCl)[C@H](n4ccc(=O)[nH]c4=O)O[C@@H]3COP(=O)(O)O[C@H]3[C@@H](OCOCCCl)[C@H](n4ccc(=O)[nH]c4=O)O[C@@H]3COP(=O)(O)O[C@H]3[C@@H](OCOCCCl)[C@H](n4ccc(=O)[nH]c4=O)O[C@@H]3COP(=O)(O)O[C@H]3[C@@H](OCOCCCl)[C@H](n4ccc(=O)[nH]c4=O)O[C@@H]3COP(=O)(O)O[C@H]3[C@@H](OCOCCCl)[C@H](n4ccc(=O)[nH]c4=O)O[C@@H]3CO)[C@@H](O)[C@H]2OCOCCCl)c(=O)[nH]1	11	Unstable	inactive
O=c1ccn([C@@H]2O[C@H](COP(=O)(O)O[C@H]3[C@@H](OCOCC(Cl)(Cl)Cl)[C@H](n4ccc(=O)[nH]c4=O)O[C@@H]3COP(=O)(O)O[C@H]3[C@@H](OCOCC(Cl)(Cl)Cl)[C@H](n4ccc(=O)[nH]c4=O)O[C@@H]3COP(=O)(O)O[C@H]3[C@@H](OCOCC(Cl)(Cl)Cl)[C@H](n4ccc(=O)[nH]c4=O)O[C@@H]3COP(=O)(O)O[C@H]3[C@@H](OCOCC(Cl)(Cl)Cl)[C@H](n4ccc(=O)[nH]c4=O)O[C@@H]3COP(=O)(O)O[C@H]3[C@@H](OCOCC(Cl)(Cl)Cl)[C@H](n4ccc(=O)[nH]c4=O)O[C@@H]3COP(=O)(O)O[C@H]3[C@@H](OCOCC(Cl)(Cl)Cl)[C@H](n4ccc(=O)[nH]c4=O)O[C@@H]3COP(=O)(O)O[C@H]3[C@@H](OCOCC(Cl)(Cl)Cl)[C@H](n4ccc(=O)[nH]c4=O)O[C@@H]3COP(=O)(O)O[C@H]3[C@@H](OCOCC(Cl)(Cl)Cl)[C@H](n4ccc(=O)[nH]c4=O)O[C@@H]3COP(=O)(O)O[C@H]3[C@@H](OCOCC(Cl)(Cl)Cl)[C@H](n4ccc(=O)[nH]c4=O)O[C@@H]3COP(=O)(O)O[C@H]3[C@@H](OCOCC(Cl)(Cl)Cl)[C@H](n4ccc(=O)[nH]c4=O)O[C@@H]3COP(=O)(O)O[C@H]3[C@@H](OCOCC(Cl)(Cl)Cl)[C@H](n4ccc(=O)[nH]c4=O)O[C@@H]3CO)[C@@H](O)[C@H]2OCOCC(Cl)(Cl)Cl)c(=O)[nH]1	-0.8	Unstable	–
O=c1ccn([C@@H]2O[C@H](COP(=O)(O)O[C@H]3[C@@H](OCOCC(F)F)[C@H](n4ccc(=O)[nH]c4=O)O[C@@H]3COP(=O)(O)O[C@H]3[C@@H](OCOCC(F)F)[C@H](n4ccc(=O)[nH]c4=O)O[C@@H]3COP(=O)(O)O[C@H]3[C@@H](OCOCC(F)F)[C@H](n4ccc(=O)[nH]c4=O)O[C@@H]3COP(=O)(O)O[C@H]3[C@@H](OCOCC(F)F)[C@H](n4ccc(=O)[nH]c4=O)O[C@@H]3COP(=O)(O)O[C@H]3[C@@H](OCOCC(F)F)[C@H](n4ccc(=O)[nH]c4=O)O[C@@H]3COP(=O)(O)O[C@H]3[C@@H](OCOCC(F)F)[C@H](n4ccc(=O)[nH]c4=O)O[C@@H]3COP(=O)(O)O[C@H]3[C@@H](OCOCC(F)F)[C@H](n4ccc(=O)[nH]c4=O)O[C@@H]3COP(=O)(O)O[C@H]3[C@@H](OCOCC(F)F)[C@H](n4ccc(=O)[nH]c4=O)O[C@@H]3COP(=O)(O)O[C@H]3[C@@H](OCOCC(F)F)[C@H](n4ccc(=O)[nH]c4=O)O[C@@H]3COP(=O)(O)O[C@H]3[C@@H](OCOCC(F)F)[C@H](n4ccc(=O)[nH]c4=O)O[C@@H]3COP(=O)(O)O[C@H]3[C@@H](OCOCC(F)F)[C@H](n4ccc(=O)[nH]c4=O)O[C@@H]3CO)[C@@H](O)[C@H]2OCOCC(F)F)c(=O)[nH]1	3.5	–	–
CCOCO[C@@H]1[C@H](O)[C@@H](COP(=O)(O)O[C@H]2[C@@H](OCOCC)[C@H](n3ccc(=O)[nH]c3=O)O[C@@H]2COP(=O)(O)O[C@H]2[C@@H](OCOCC)[C@H](n3ccc(=O)[nH]c3=O)O[C@@H]2COP(=O)(O)O[C@H]2[C@@H](OCOCC)[C@H](n3ccc(=O)[nH]c3=O)O[C@@H]2COP(=O)(O)O[C@H]2[C@@H](OCOCC)[C@H](n3ccc(=O)[nH]c3=O)O[C@@H]2COP(=O)(O)O[C@H]2[C@@H](OCOCC)[C@H](n3ccc(=O)[nH]c3=O)O[C@@H]2COP(=O)(O)O[C@H]2[C@@H](OCOCC)[C@H](n3ccc(=O)[nH]c3=O)O[C@@H]2COP(=O)(O)O[C@H]2[C@@H](OCOCC)[C@H](n3ccc(=O)[nH]c3=O)O[C@@H]2COP(=O)(O)O[C@H]2[C@@H](OCOCC)[C@H](n3ccc(=O)[nH]c3=O)O[C@@H]2COP(=O)(O)O[C@H]2[C@@H](OCOCC)[C@H](n3ccc(=O)[nH]c3=O)O[C@@H]2COP(=O)(O)O[C@H]2[C@@H](OCOCC)[C@H](n3ccc(=O)[nH]c3=O)O[C@@H]2COP(=O)(O)O[C@H]2[C@@H](OCOCC)[C@H](n3ccc(=O)[nH]c3=O)O[C@@H]2CO)O[C@H]1n1ccc(=O)[nH]c1=O	-2.5	Unstable	–
O=c1ccn([C@@H]2O[C@H](COP(=O)(O)O[C@H]3[C@@H](O)[C@H](n4ccc(=O)[nH]c4=O)O[C@@H]3COP(=O)(O)O[C@H]3[C@@H](O)[C@H](n4ccc(=O)[nH]c4=O)O[C@@H]3COP(=O)(O)O[C@H]3[C@@H](O)[C@H](n4ccc(=O)[nH]c4=O)O[C@@H]3COP(=O)(O)O[C@H]3[C@@H](O)[C@H](n4ccc(=O)[nH]c4=O)O[C@@H]3COP(=O)(O)O[C@H]3[C@@H](O)[C@H](n4ccc(=O)[nH]c4=O)O[C@@H]3COP(=O)(O)O[C@H]3[C@@H](O)[C@H](n4ccc(=O)[nH]c4=O)O[C@@H]3COP(=O)(O)O[C@H]3[C@@H](O)[C@H](n4ccc(=O)[nH]c4=O)O[C@@H]3COP(=O)(O)O[C@H]3[C@@H](O)[C@H](n4ccc(=O)[nH]c4=O)O[C@@H]3COP(=O)(O)O[C@H]3[C@@H](O)[C@H](n4ccc(=O)[nH]c4=O)O[C@@H]3COP(=O)(O)O[C@H]3[C@@H](O)[C@H](n4ccc(=O)[nH]c4=O)O[C@@H]3COP(=O)(O)O[C@H]3[C@@H](O)[C@H](n4ccc(=O)[nH]c4=O)O[C@@H]3CO)[C@@H](O)[C@H]2O)c(=O)[nH]1	0	–	–
N#CCCOCO[C@@H]1[C@H](O)[C@@H](COP(=O)(O)O[C@H]2[C@@H](OCOCCC#N)[C@H](n3ccc(=O)[nH]c3=O)O[C@@H]2COP(=O)(O)O[C@H]2[C@@H](OCOCCC#N)[C@H](n3ccc(=O)[nH]c3=O)O[C@@H]2COP(=O)(O)O[C@H]2[C@@H](OCOCCC#N)[C@H](n3ccc(=O)[nH]c3=O)O[C@@H]2COP(=O)(O)O[C@H]2[C@@H](OCOCCC#N)[C@H](n3ccc(=O)[nH]c3=O)O[C@@H]2COP(=O)(O)O[C@H]2[C@@H](OCOCCC#N)[C@H](n3ccc(=O)[nH]c3=O)O[C@@H]2COP(=O)(O)O[C@H]2[C@@H](OCOCCC#N)[C@H](n3ccc(=O)[nH]c3=O)O[C@@H]2COP(=O)(O)O[C@H]2[C@@H](OCOCCC#N)[C@H](n3ccc(=O)[nH]c3=O)O[C@@H]2COP(=O)(O)O[C@H]2[C@@H](OCOCCC#N)[C@H](n3ccc(=O)[nH]c3=O)O[C@@H]2COP(=O)(O)O[C@H]2[C@@H](OCOCCC#N)[C@H](n3ccc(=O)[nH]c3=O)O[C@@H]2COP(=O)(O)O[C@H]2[C@@H](OCOCCC#N)[C@H](n3ccc(=O)[nH]c3=O)O[C@@H]2COP(=O)(O)O[C@H]2[C@@H](OCOCCC#N)[C@H](n3ccc(=O)[nH]c3=O)O[C@@H]2CO)O[C@H]1n1ccc(=O)[nH]c1=O	2.8	Stable	–
O=c1ccn([C@@H]2O[C@H](COP(=O)(O)O[C@H]3[C@@H](OCOCC(Cl)Cl)[C@H](n4ccc(=O)[nH]c4=O)O[C@@H]3COP(=O)(O)O[C@H]3[C@@H](OCOCC(Cl)Cl)[C@H](n4ccc(=O)[nH]c4=O)O[C@@H]3COP(=O)(O)O[C@H]3[C@@H](OCOCC(Cl)Cl)[C@H](n4ccc(=O)[nH]c4=O)O[C@@H]3COP(=O)(O)O[C@H]3[C@@H](OCOCC(Cl)Cl)[C@H](n4ccc(=O)[nH]c4=O)O[C@@H]3COP(=O)(O)O[C@H]3[C@@H](OCOCC(Cl)Cl)[C@H](n4ccc(=O)[nH]c4=O)O[C@@H]3COP(=O)(O)O[C@H]3[C@@H](OCOCC(Cl)Cl)[C@H](n4ccc(=O)[nH]c4=O)O[C@@H]3COP(=O)(O)O[C@H]3[C@@H](OCOCC(Cl)Cl)[C@H](n4ccc(=O)[nH]c4=O)O[C@@H]3COP(=O)(O)O[C@H]3[C@@H](OCOCC(Cl)Cl)[C@H](n4ccc(=O)[nH]c4=O)O[C@@H]3COP(=O)(O)O[C@H]3[C@@H](OCOCC(Cl)Cl)[C@H](n4ccc(=O)[nH]c4=O)O[C@@H]3COP(=O)(O)O[C@H]3[C@@H](OCOCC(Cl)Cl)[C@H](n4ccc(=O)[nH]c4=O)O[C@@H]3COP(=O)(O)O[C@H]3[C@@H](OCOCC(Cl)Cl)[C@H](n4ccc(=O)[nH]c4=O)O[C@@H]3CO)[C@@H](O)[C@H]2OCOCC(Cl)Cl)c(=O)[nH]1	10.8	Unstable	inactive
